Screening results as filed in PubChem BioAssay.
This is a sample that favours compounds with a hit; in the whole collection about 4.1% have one here.
Dynein transport = dynein cargo transport inhibition | actives 0.47% (n = 220,000) | AID 1381 | z-score, hits read low | 3617.4 mouse cells, GR-EGFP nuclear translocation imaging; test concentration mostly 20 µM; stimulated with dexamethasone, 1 µM; hits give low values;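 active = plate z-score of nuclear minus cytoplasmic receptor signal below a set negative limit, without overly bright fluorescence or cell loss, cut at about -3.5 in these data, passing the limit was not always enough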;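 also: z-score of nuclear minus cytoplasmic ring GR-EGFP intensity difference per well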
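medium = tetracycline-free induction medium containing charcoal-stripped FBS | also added = 1.0 µM final dexamethasone stimulus | schedule = 48 h induction, 1 h compound, 30 min dex at 37 °C | technique = fixed, Hoechst-stained cells imaged at 10x for EGFP | measure = GR-EGFP nuclear translocation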
Autophagy HCS = alters autophagy in cells; MEF GFP-LC3 puncta imaging; test concentration mostly 10 µM; calls only at 10 µM (by protocol); actives 0.98% (n = 190,000); AID 463193;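 active = percentage of spot-positive cells more than 3 SD above its plate mean, without a fluorescence outlier flag or 80% toxicity; inconclusive = no clear call, values can overlap the other calls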;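 also: spot-positive cell cutoff set from DMSO-treated cells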
Redox H2O2 prof = compounds producing H2O2 with reducing agent – biochemical, NIH compound library profiling, artefact control for MLSCN library redox annotation, primary screen; DTT-dependent redox cycling H2O2, phenol red/HRP absorbance; 100% = 100 µM peroxide control, 0% = buffer; activation, % at 10 µM; actives 0.03% (n = 200,000);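 active = activation of at least 50% relative to the plate's high and low controls in the primary single-dose screen; inactive = activation below 50%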;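 also: compound incubated with DTT at 0.8 mM final as the reducing agent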
ROMK primary = modulators of human ROMK potassium channel; P48048; Tet-inducible ROMK, thallium flux fluorescence; actives lie on both sides; B-score at 10 µM; actives 2% (n = 130,000); AID 1918;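 active = signal ratio slope over the read window, or its plate-corrected B-score, at least 3 SD from the plate mean, either direction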;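 also: B-score of the F/F0 ratio slope over 7 to 12 s after thallium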
Target sequence (P48048 whole entry, looked up): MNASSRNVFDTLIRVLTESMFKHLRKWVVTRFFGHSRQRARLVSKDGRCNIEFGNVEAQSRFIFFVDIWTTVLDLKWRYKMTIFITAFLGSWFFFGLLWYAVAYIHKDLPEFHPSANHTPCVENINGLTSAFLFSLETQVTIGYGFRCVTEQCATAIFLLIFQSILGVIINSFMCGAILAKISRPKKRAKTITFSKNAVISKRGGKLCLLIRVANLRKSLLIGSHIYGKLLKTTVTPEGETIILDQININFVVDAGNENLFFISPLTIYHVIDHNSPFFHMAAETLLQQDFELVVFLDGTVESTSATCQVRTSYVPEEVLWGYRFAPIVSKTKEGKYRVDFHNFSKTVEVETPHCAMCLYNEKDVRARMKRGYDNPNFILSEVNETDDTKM
KCC2 mod = modulates chloride dependent transport by human KCC2; KCC2 cells, thallium flux FluoZin-2 fluorescence; B-score of Tl+ flux slope (higher = more flux/activation; lower = inhibition) at 10 µM; actives 2.2% (n = 190,000); AID 1456;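 active = thallium flux slope and its plate-corrected score both differing from the plate sample mean at a set confidence after two filtering rounds, in either direction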;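 also: slope of fluorescence scaled to starting intensity during 10 to 20 s after thallium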
KCC2 secondary = confirmation of human KCC2 transport modulators; shares compounds with KCC2 mod; HEK293-KCC2, thallium flux, FluoZin2 fluorescence; hits give high values; normalised thallium flux (F/F0 slope) at 10 µM; actives 15% (n = 3,700);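 active = thallium flux slope above the same plate's solvent-only control mean plus 3 SD; inconclusive = the two replicate wells disagree; inactive = no significant difference from solvent-only control wells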
KCC2 bumet counter = thallium flux persisting under bumetanide in KCC2 cells, counter-screen secondary assay. shares compounds with KCC2 mod. HEK293-KCC2 + bumetanide/ouabain, thallium flux FluoZin2; hits give high values. normalized thallium flux at 10 µM. actives 49% (n = 3,700);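 active = thallium entry rate above the same plate's blocked-transporter control wells by more than 3 SD; inconclusive = the two repeat wells disagree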;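 also: raw slope of fluorescence over initial fluorescence between 10 and 20 s after thallium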
KCC2 sec2 = KCC2 (human) modulation, second secondary assay; actives 23% (n = 3,700); normalized thallium flux at 10 µM; HEK293-KCC2, thallium flux FluoZin2 fluorescence; actives lie on both sides; F/F0 rise rate, 10–20 s post-thallium; AID 1715; shares compounds with KCC2 mod;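 active = thallium flux slope more than 3 SD above or below the plate's solvent-only control mean, mostly below; inconclusive = the two repeat wells disagreed; inactive = no significant shift from solvent-only controls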;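 also: raw slope with 0.1% DMSO as baseline and bumetanide as block control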
HEK counter1 = counter-screen for KCC2 modulators: effect in parental HEK293 cells; shares compounds with KCC2 mod; thallium flux FluoZin2, ouabain; baseline-ratio fluorescence slope, 10–20 s after thallium; actives 46% (n = 3,700); thallium flux rate (normalised fluorescence) at 10 µM; AID 1716;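 active = thallium flux rate significantly above the same plate's solvent-only control wells, beyond their mean plus 3 SD; inconclusive = the two replicate wells gave conflicting results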
KCC2 ouabain = confirmation of human KCC2 modulators with ouabain | HEK293-KCC2, thallium flux FluoZin2 fluorescence; bidirectional: low = inhibitor, high = activator | shares compounds with KCC2 mod | actives 48% (n = 3,700) | raw Tl+ flux slope (below DMSO = inhibition, above = activation) at 10 µM | AID 1717;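 active = thallium flux slope beyond 3 SD from same-plate DMSO control mean in most replicates, usually higher, sometimes lower; inconclusive = repeat tests gave conflicting results; inactive = no significant difference from controls in most replicates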;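 also: slope of initial-normalized fluorescence between seconds 10 and 20 after thallium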
HEK counter2 = acts in parental HEK cells, second KCC2 counter-screen; shares compounds with KCC2 mod; actives 33% (n = 3,700); thallium flux slope at 10 µM; HEK293 parental, thallium flux FluoZin-2 fluorescence slope;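 active = thallium flux slope above the same plate's solvent-control mean plus 3 SD in both duplicate wells; inconclusive = duplicate wells that disagreed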;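 also: run without ouabain in cells lacking the KCC2 cotransporter; slope of fluorescence scaled to its starting value between 10 and 20 s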
The depositor's hits bear a star; i = inactive; ? = inconclusive; . = not tested or not shown; + = active, no number.

SMILES | Dynein transport | Autophagy HCS | Redox H2O2 prof | ROMK primary | KCC2 mod | KCC2 secondary | KCC2 bumet counter | KCC2 sec2 | HEK counter1 | KCC2 ouabain | HEK counter2
CC(=O)Nc1ccc(S(=O)(=O)N2CCN(C(C)CCc3ccccc3)CC2)cc1 (stereo unspecified) | -0.872 | i | 0.2 | -1.29 | . | 0.0163 | 0.00489 | 0.0213* | 0.00765 | 0.0138 | 0.0102
CN(CC(=O)Nc1ccc(S(=O)(=O)N2CCCC2)cc1)Cc1c(F)cccc1Cl | 1.71 | i | -0.3 | -0.0729 | -0.81 | . | . | . | . | . | .
Cc1ccc(/C(O)=C2/C(=O)C(=O)N(CCN3CCOCC3)C2c2ccccn2)cc1 (stereo unspecified) | -0.432 | i | 2.2 | . | 2.73* | 0.00786 | ? | 0.0328 | ? | 0.0255 | 0.0101
CCCn1nc([N+](=O)[O-])c(C(C#N)c2nc3ccccc3o2)c(Cl)c1=O (stereo unspecified) | 0.0585 | i | 0.9 | . | -6.58* | 0.00722 | ? | 0.022* | 0.00576* | 0.0119* | 0.00886
O=C1CCN(C(=O)c2ccc(Cl)cc2)N1 | -0.655 | i | -0.4 | 0.394 | -3.28* | 0.0101 | 0.00601 | 0.0316 | 0.00812 | 0.0188 | 0.0115
CN(Cc1ccccc1)c1oc(COc2ccccc2F)nc1C#N | 0.167 | i | -0.8 | . | . | 0.00828 | 0.00488 | 0.0321 | 0.0067 | ? | 0.0106
Cc1ccc(-c2n[nH]c(=S)n2Cc2ccccc2)cc1 | 2.28 | i | 0.1 | -1.35 | . | . | . | . | . | . | .
CCCC(=O)c1ccc(O)cc1O | 0.569 | . | . | . | 2.12 | . | . | . | . | . | .
COC(=O)c1sccc1NC(=S)OC | -0.0202 | . | . | . | 4.75* | ? | 0.0123* | 0.0334 | 0.0161* | ? | 0.0131*
COCCn1c(SCc2csc(-c3ccccc3)n2)nc2ccccc21 | 0.751 | i | -1.2 | -1.58 | -3.48* | 0.00566 | 0.00494 | 0.0286 | 0.00509* | 0.0153* | 0.00907
COC(=O)c1ccc(Cl)c(NC(=O)CN(c2ccccc2)S(=O)(=O)c2ccc(OC)cc2)c1 | -0.302 | i | -0.2 | . | -4.39* | 0.0103 | 0.00631 | ? | 0.00407 | 0.019* | 0.0113
S=c1[nH]nc(Nc2ccccc2Cl)s1 | 0.233 | i | -1.2 | 0.153 | -5.33* | 0.00413* | 0.00938* | 0.0215* | 0.0118* | 0.0124* | 0.0144*
CC1CCCC(C)N1C(=O)CSc1nnc(-c2c[nH]c3ccccc23)o1 (stereo unspecified) | 0.379 | i | 0.1 | 0.704 | . | . | . | . | . | . | .
O=C(Nc1ccc(C(F)(F)F)cc1)c1csc(-c2ccncc2)n1 | -0.727 | i | 0.2 | -0.0953 | 0.608 | . | . | . | . | . | .
COc1cccc(NC(=O)NC(C)C2CC3CCC2C3)c1 (stereo unspecified) | -1.08 | i | -0.3 | -0.493 | 0.00241 | . | . | . | . | . | .
CC(=O)N1CCc2cc(S(=O)(=O)N3CCOCC3)ccc21 | 1.1 | i | -0.1 | -0.195 | . | . | . | . | . | . | .
CC(C)NC(=O)NC(=O)COC(=O)c1ncc(Cl)c(Cl)c1Cl | -1.51 | i | -0.4 | 0.969 | -1.06 | . | . | . | . | . | .
Fc1cccc2sc(Nc3nc4c(F)cccc4s3)nc12 | -0.628 | i | 0.4 | 0.724 | 18* | ? | 0.0355* | 0.031 | 0.0523* | 0.0339* | ?
O=S1(=O)C=C(SCc2ccc(F)cc2)Nc2ccccc21 | 0.633 | i | -0.9 | -1.04 | -4.34* | 0.00783 | 0.00632 | 0.0278 | 0.00714 | 0.0269* | 0.0105
CC(=O)Nc1ccc(NC(=O)CSc2nccn2Cc2ccccc2)cc1 | -0.0858 | i | -0.3 | . | -1.94 | . | . | . | . | . | .
COc1cc(/C=C/C(=O)OCC(=O)NC(=O)NC(C)C)cc(S(=O)(=O)N2CCc3ccccc32)c1OC | -0.134 | i | -2.0 | 0.631 | -2.66 | . | . | . | . | . | .
CC(NC(=O)COc1ccccc1)C(c1cccs1)N1CCCC1 (stereo unspecified) | 0.426 | i | 0.3 | -0.896 | 0.464 | . | . | . | . | . | .
CCc1nnc(NC(=O)CSc2ccc(-c3ccc(C)cc3)nn2)s1 | -0.855 | i | 1.3 | 1.49 | 2.46 | . | . | . | . | . | .
Cc1cc(C)cc(N2CC(O)=C(c3nc4ccccc4c(=O)[nH]3)C2=N)c1 | 2.69 | i | 0.1 | . | 0.237 | . | . | . | . | . | .
S=c1[nH]nc(-c2ccco2)n1/N=C/C=C/c1ccccc1 | 0.948 | i | -0.1 | 1.07 | 7.01* | 0.0179 | 0.0331* | 0.0346 | 0.0157* | 0.0213 | 0.0179*
SMILES | Dynein transport | Autophagy HCS | Redox H2O2 prof | ROMK primary | KCC2 mod | KCC2 secondary | KCC2 bumet counter | KCC2 sec2 | HEK counter1 | KCC2 ouabain | HEK counter2
Fc1ccccc1-n1cc(-c2ccccc2)[nH]c1=S | -0.507 | i | -0.2 | 0.898 | 69.9* | 0.0193* | 0.124* | ? | 0.0457* | 0.0798* | 0.0201*
OC(CNCc1ccc(F)cc1)(c1ccc(F)cc1)c1ccc(F)cc1 | . | i | 1.6 | . | 0.512 | . | . | . | . | . | .
O=c1[nH]c(=O)n(C2CCCO2)cc1Br (stereo unspecified) | -0.787 | i | 0.0 | . | 3.94* | 0.00867 | 0.0071 | 0.0337 | 0.00779 | 0.0207 | 0.0104
COc1ccc(-c2ccc([C@H]3[C@@H]4C=CCC[C@@]4(C)C(=O)N3Cc3ccccc3)c(F)c2)cc1OC | -1.75 | . | . | . | 2.57 | . | . | . | . | . | .
Cc1ccnc(N2CCN(C(=O)CSc3nc4ccccc4nc3N3CCC(C)CC3)CC2)c1 | 0.165 | i | -0.3 | . | 4.85* | 0.00559 | 0.00873* | 0.0338 | 0.00942* | ? | ?
CC1=NN(c2nc3ccccc3s2)C(O)(C(F)(F)F)C1 (stereo unspecified) | 0.154 | . | . | -0.141 | 5.83* | 0.00846 | 0.011* | 0.0297 | 0.0119* | ? | 0.0127*
Cc1cc2cc(CNC(=O)c3ccc(C)c([N+](=O)[O-])c3)ccc2[nH]1 | 1.93 | i | -0.5 | 0.42 | -4.23* | 0.00866 | 0.00634 | 0.0294 | 0.00763 | ? | 0.0102
CCCCC(=O)Nc1nn(C)c2nc3c(C)cccc3cc12 | -0.238 | i | 0.1 | 0.389 | . | . | . | . | . | . | .
CCOC(=O)N1CCN(C(=S)NC(=O)c2c(-c3c(Cl)cccc3Cl)noc2C)CC1 | 0.257 | i | -0.1 | -1.7 | 11* | ? | 0.0326* | ? | 0.018* | 0.0316* | 0.0188*
CCOC(=O)N1CCN(C(=O)c2ccccc2NC(=O)COc2ccccc2C)CC1 | -0.0395 | i | -0.6 | . | -3.3* | 0.00707 | 0.00486 | 0.0249* | 0.00817 | 0.0183 | 0.0103
O=C(CN(C(=O)CCC(=O)Nc1nccs1)C1CCCC1)NCc1ccc2c(c1)OCO2 | -0.21 | i | -1.8 | 0.389 | -0.839 | . | . | . | . | . | .
COc1cc(CN(C2CCCCC2)S(=O)(=O)c2ccc(S(=O)(=O)N(C)C3CCCCC3)cc2)cc(OC)c1OC | -0.154 | i | 0.0 | -0.46 | 0.76 | . | . | . | . | . | .
